ChEMBL document CHEMBL1125253, “Allosteric modifiers of hemoglobin. 1. Design, synthesis, testing, and structure-allosteric activity relationship of novel hemoglobin oxygen affinity decreasing agents” (J Med Chem, 1991)
Values joined by “and” are separate entries in the source; they are usually repeats but may differ in a detail not shown here. Equal entries are not always repeated.

Legend:
[1] = target: T1, Hemoglobin HbA (Homo sapiens) (UniProt P69905+P68871); assay: Oxygen pressure in mmHg at which the […] hemoglobin solution (in presence of 10 mM compound) was 50% saturated with oxygen.; format: protein-complex assay
How it was run: (§1)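 Purified HbA from washed, lysed erythrocytes (DEAE-Sephacel, pH 8.4 Tris elution), exchanged into 50 mM HEPES pH 7.4. Stock Hb 5.4 mM mixed 1:1 with 20 mM compound in HEPES, giving final 2.7 mM Hb and 10 mM compound (about 4:1). Control is Hb mixed with buffer alone. Oxygen dissociation curves recorded on a Hem-O-Scan analyzer. P50 in mmHg at 50% saturation.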

[2] = target: T1, Hemoglobin HbA (Homo sapiens); assay: Oxygen pressure in mmHg at which the control hemoglobin solution (no compound) was 50% saturated with oxygen.; format: protein-complex assay; how it was run: as §1
[3] = Dose-response study in whole blood at a concentration of 0.5 mM; format: tissue-based
How it was run: (§2)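 Fresh heparinized whole blood mixed 1:1 with test compound in isosmotic 50 mM HEPES pH 7.4 containing 140 mM NaCl and 10 mM glucose. Hb after addition approximately 1.25 mM. Oxygen dissociation curves recorded on a Hem-O-Scan analyzer. P50 with compound divided by P50 of control.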

[4] = Dose-response study in whole blood at a concentration of 1.0 mM; format: tissue-based; how it was run: as §2
[5] = Dose-response study in whole blood at a concentration of 10.0 mM; format: tissue-based; how it was run: as §2
[6] = Dose-response study in whole blood at a concentration of 2.0 mM; format: tissue-based; how it was run: as §2
[7] = Dose-response study in whole blood at a concentration of 4.0 mM; format: tissue-based; how it was run: as §2

T1 sequence (P68871 2-147 partner limits assumed): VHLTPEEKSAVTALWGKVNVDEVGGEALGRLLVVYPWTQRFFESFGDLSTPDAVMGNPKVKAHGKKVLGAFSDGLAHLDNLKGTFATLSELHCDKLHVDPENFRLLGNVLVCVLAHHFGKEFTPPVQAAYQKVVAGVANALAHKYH
T1 sequence (P69905 2-142 limits assumed): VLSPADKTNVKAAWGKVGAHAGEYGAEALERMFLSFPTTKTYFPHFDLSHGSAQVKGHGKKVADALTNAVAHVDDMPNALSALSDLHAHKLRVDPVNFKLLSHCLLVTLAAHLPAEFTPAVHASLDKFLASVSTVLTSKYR

| SMILES | P50d [1] | P50c [2] | P50d/P50c [3] | P50d/P50c [4] | P50d/P50c [5] | P50d/P50c [6] | P50d/P50c [7] |
| --- | --- | --- | --- | --- | --- | --- | --- |
| CC(C)c1ccc(NC(=O)Cc2ccc(OC(C)(C)C(=O)O)cc2)cc1 | 57 mmHg and 56.5 mmHg and 57.8 mmHg | 19.5 mmHg and 19 mmHg (2×) | – | – | – | – | – |
| CC(C)(Oc1ccc(CCNC(=O)c2ccc(Cl)cc2)cc1)C(=O)O | 31 mmHg [middle of 4 runs] | 18 mmHg and 17 mmHg (2×) and 18.5 mmHg | – | – | – | – | – |
| CC(C)(Oc1ccc(NC(=O)Nc2ccc(Cl)c(Cl)c2)cc1)C(=O)O | 32 mmHg | 18 mmHg | – | – | – | – | – |
| CC(C)(Oc1ccc(NC(=O)Cc2ccccc2)cc1)C(=O)O | 35 mmHg | 19.5 mmHg | – | – | – | – | – |
| CC(C)(Oc1ccc(CNC(=O)c2cc(Cl)cc(Cl)c2)cc1)C(=O)O | 48.5 mmHg and 47 mmHg and 46 mmHg | 19 mmHg | – | – | – | – | – |
| CC(C)(Oc1ccc(CNC(=O)c2ccccc2)cc1)C(=O)O | 35 mmHg and 35.5 mmHg | 18 mmHg and 19 mmHg | – | – | – | – | – |
| CC(C)(Oc1ccc(CC(=O)Nc2ccc(F)cc2)cc1)C(=O)O | 52 mmHg and 44 mmHg | 20 mmHg and 17.5 mmHg | – | – | – | – | – |
| CC(C)(Oc1ccc(CC(=O)Nc2ccccc2)cc1)C(=O)O | 63 mmHg and 54 mmHg | 20.5 mmHg and 19 mmHg | – | – | – | – | – |
| CC(C)(Oc1ccc(CNC(=O)c2ccc(Cl)c(Cl)c2)cc1)C(=O)O | 38.5 mmHg and 40 mmHg | 19 mmHg and 18 mmHg | – | – | – | – | – |
| CC(C)(Oc1ccc(CC(=O)Nc2c(Cl)cccc2Cl)cc1)C(=O)O | 34 mmHg and 35 mmHg | 18 mmHg | – | – | – | – | – |
| CC(C)(Oc1ccc(CC(=O)Nc2cc(Cl)cc(Cl)c2)cc1)C(=O)O | 47 mmHg [middle of 5 runs] | 10.3 mmHg and 11 mmHg (2×) and 19.2 mmHg (2×) | 1.09 | 1.52 | 2.93 | 2 | 2.72 |
| Cc1ccc(NC(=O)Cc2ccc(OC(C)(C)C(=O)O)cc2)cc1 | 40 mmHg and 41 mmHg | 15 mmHg | – | – | – | – | – |
| CC(C)(Oc1ccc(CNC(=O)c2cccc(Cl)c2)cc1)C(=O)O | 37 mmHg | 18 mmHg and 19 mmHg | – | – | – | – | – |
| CC(C)(Oc1ccc(CCNC(=O)c2ccccc2)cc1)C(=O)O | 32 mmHg | 18 mmHg | – | – | – | – | – |
| CC(C)(Oc1ccc(CC(=O)Nc2ccc(C(F)(F)F)cc2)cc1)C(=O)O | 44 mmHg [middle of 4 runs] | 20 mmHg and 17.5 mmHg (2×) and 18 mmHg | – | – | – | – | – |
| CC(C)(Oc1ccc(CNC(=O)c2ccccc2Cl)cc1)C(=O)O | 28 mmHg | 19 mmHg | – | – | – | – | – |

More lines, main results first:

| P50d [1] | P50c [2] | SMILES | P50d/P50c [3] | P50d/P50c [4] | P50d/P50c [5] | P50d/P50c [6] | P50d/P50c [7] |
| --- | --- | --- | --- | --- | --- | --- | --- |
| – | 19 mmHg (2×) and 11.5 mmHg | CC(C)(Oc1ccc(CNC(=O)c2cc(Cl)c(Cl)c(Cl)c2)cc1)C(=O)O | – | – | – | – | – |
| 44 mmHg [middle of 5 runs] | 19 mmHg (4×) and 21 mmHg | CC(C)(Oc1ccc(NC(=O)Cc2ccc(Cl)cc2)cc1)C(=O)O | – | – | – | – | – |
| 37 mmHg and 60 mmHg and 63 mmHg | 12 mmHg and 19 mmHg (2×) | CC(C)(Oc1ccc(CC(=O)Nc2cc(Cl)c(Cl)c(Cl)c2)cc1)C(=O)O | – | – | – | – | – |
| 44 mmHg and 65 mmHg and 63 mmHg | 11.8 mmHg and 18 mmHg (2×) | CC(C)(Oc1ccc(NC(=O)Nc2cc(Cl)cc(Cl)c2)cc1)C(=O)O | 0.96 | 1.15 | 2.25 | 1.7 | 1.84 |
| 52 mmHg [middle of 4 runs] | 15.5 mmHg and 19 mmHg and 18.5 mmHg (2×) | CC(C)(Oc1ccc(CC(=O)Nc2ccc(Cl)cc2)cc1)C(=O)O | – | – | – | – | – |
| 48 mmHg (2×) and 49 mmHg | 19 mmHg (2×) and 18 mmHg | CC(C)(Oc1ccc(CNC(=O)c2ccc(Cl)cc2)cc1)C(=O)O | – | – | – | – | – |
| 75.5 mmHg and 76.5 mmHg and 78 mmHg | 19 mmHg and 19.2 mmHg (2×) | Cc1cc(C)cc(NC(=O)Cc2ccc(OC(C)(C)C(=O)O)cc2)c1 | 1.07 | 1.53 | 3 | 1.93 | 2.61 |
| 65 mmHg | 18.2 mmHg and 18 mmHg | CC(C)(Oc1ccc(CC(=O)Nc2ccc(Cl)c(Cl)c2)cc1)C(=O)O | – | – | – | – | – |
| 48 mmHg and 35 mmHg and 36 mmHg | 18 mmHg and 14 mmHg (2×) | CC(C)(Oc1ccc(NC(=O)Nc2cc(Cl)c(Cl)c(Cl)c2)cc1)C(=O)O | – | – | – | – | – |
